The test system of assay [1] is HT-29. In words: Induction of ROS generation in human HT-29 cells at 30 uM by CM-H2DCFDA staining-based fluorescence assay in presence of N-acetylcysteine. It counts as functional, cell-based. The gist of the method: (§1)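 HT-29 (15 000 cells/well) loaded with 50 μM CM-H2DCFDA in PBS for 30 min at 37 °C, washed, then 60 min in phenol red-free DMEM/F-12. 30 μM compound added alone or with NAC 1 mM, GSH 2.5 mM, D3T 25 μM, α-tocopherol 50 μM or ascorbic acid 500 μM. Fluorescence 485/530 nm read kinetically at 37 °C for 22 h; area under curve; means ± SEM, n = 7.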

The subject of assay [2] is HT-29. In words: Downregulation of CDK2 expression in human HT-29 cells at 10 uM after 48 hrs by immunoblotting method. It counts as functional, cell-based. The gist of the method:
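HT-29 exposed to 10 μM for 48 h; whole-cell lysates immunoblotted for the indicated proteins (total and cleaved PARP for the apoptosis line).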
Background: In western blotting, separated proteins are transferred to a membrane and probed.

For assay [3], the system named is HT-29. In words: Increase in extracellular acidification rate in human HT-29 cells at 2 uM measured for 20 to 150 mins by time-resolved fluorescence assay. Type of assay: functional. The gist of the method:
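HT-29 seeded 80 000 cells/well, held overnight at 37 °C without CO2. Low-buffering medium (1 mM PBS pH 7.4, 20 mM glucose, salts) with pH-sensitive lifetime probe, unsealed wells. Time-resolved fluorescence at 37 °C for 200 min, lifetime converted to pH. Acidification rate (H+ change/min) taken over 20–150 min; means ± SEM, n = 8.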

Assay [4] relates to HT-29. In words: Upregulation of p21/Cip1 expression in human HT-29 cells at 10 uM after 48 hrs by immunoblotting method. Type of assay: functional, cell-based. The gist of the method:
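HT-29 cells exposed 48 h to 10 μM compound. Whole-cell protein lysates probed for cell-cycle modulators by immunoblotting.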

The test system of assay [5] is HT-29. Briefly: Induction of cell cycle arrest in human HT-29 cells assessed as accumulation at S phase at 10 uM by flow cytometry (reference value: 11%). It counts as functional.
Assay [6] relates to HT-29. In words: Induction of ROS generation in human HT-29 cells at 30 uM by CM-H2DCFDA staining-based fluorescence assay in presence of glutathione. Type of assay: functional, cell-based. The gist of the method: as §1
The subject of assay [7] is HT-29. In words: Induction of ROS generation in human HT-29 cells at 30 uM by CM-H2DCFDA staining-based fluorescence assay. Type of assay: functional, cell-based. The gist of the method: as §1
Assay [8] concerns HT-29. Briefly: Increase in mitochondrial oxygen consumption in human HT-29 cells at 2 to 10 uM measured for 20 to 60 mins by time-resolved fluorescence assay. It counts as functional, cell-based. The gist of the method: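 HT-29 at 80 000 cells/well in phenol red-free DMEM/F-12 with oxygen-sensitive lifetime probe, compound added, wells sealed with mineral oil. Time-resolved fluorescence at 37 °C, 90 s intervals for 150 min. Lifetime slope over 20–60 min expressed relative to untreated cells; means ± SEM, n = 8.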

In assay [9] the test system is HT-29. In words: Antiproliferative activity against human HT-29 cells assessed as cellular DNA content at 20 uM after 48 hrs by CyQUANT NF fluorescence assay in presence of PPAR siRNA. Type of assay: functional, cell-based. The gist of the method: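 HT-29 reverse-transfected with equimolar siRNA pool against PPARα, β/δ, γ (10 nM each) or 30 nM nonspecific siRNA, seeded 850 cells/well. After 48 h, 20 μM compound added for a further 48 h. Relative cell number from DNA content; means ± SD, n = 8.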

Assay [10] concerns HT-29. In words: Induction of apoptosis in human HT-29 cells assessed as mitochondrial membrane depolarization after 5 mins by JC-1 dye-based fluorescence assay. The settings on record: HT-29, 5 min. Type of assay: functional, cell-based. The gist of the method: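 HT-29 (40 000 cells/well) treated with concentration series for 5 min at 37 °C, then JC-1 added for a further 10 min and washed. Red (560/590 nm) to green (485/520 nm) fluorescence ratio taken as ΔΨm; variable-slope fit for IC50; means ± SD, n = 4.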

Assay [11] has as its system HT-29. In words: Increase in extracellular acidification rate in human HT-29 cells at 10 uM measured for 20 to 150 mins by time-resolved fluorescence assay relative to control. It counts as functional. The gist of the method: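 HT-29 cells seeded 80 000/well, incubated overnight at 37 °C without CO2. Washed and loaded with pH-sensitive time-resolved fluorescence probe in low-buffering medium (1 mM PBS pH 7.4, 20 mM glucose, salts), 10 min at 37 °C, then compound added, wells unsealed. Read 200 min at 37 °C; lifetime converted to pH, rate taken 20–150 min as H+ change/min; n = 8.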

Assay [12] is described as follows: Antiproliferative activity against human PC3 cells assessed as cellular DNA content after 72 hrs by CyQUANT NF fluorescence assay relative to control. It counts as functional, PC-3. The gist of the method: (§2)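 Cells seeded at 750 (HT-29), 250 (PC-3) or 900 (T84, MCF7) cells/well, treated next day with concentration series for 72 h (HT-29, PC-3) or 96 h (T84, MCF7). Relative cell number from cellular DNA content by fluorescent DNA-binding dye. Variable-slope fit; efficiency = maximal inhibition (100% − Bottom) vs untreated; IC50 relative to the compound's own maximal efficiency.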

Assay [13] has as its system HT-29. Briefly: Induction of apoptosis in human HT-29 cells assessed as opening of mitochondrial permeability transition pore at 30 uM after 30 mins calcein/CoCl2 staining-based fluorescence assay in presence of cyclosporinA. It counts as functional, cell-based. The gist of the method: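 Trypsinized HT-29 (10^6 cells/mL) in HBSS/Ca with 10 nM calcein and 400 μM CoCl2. Pretreated 60 min at 37 °C with 2 μM cyclosporin A or vehicle, then test compound for 30 min at 37 °C. Washed; mitochondrial calcein fluorescence by flow cytometry; means ± SEM, n = 6.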

The test system of assay [14] is HT-29. Briefly: Induction of apoptosis in human HT-29 cells assessed as increase in phosphatidylserine externalization at 10 uM after 48 hrs by flow cytometry in presence of alphaFas. It counts as functional, cell-based. The gist of the method:
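HT-29 exposed 48 h to 10 μM compound, αFAS (10 ng/mL), TRAIL (30 ng/mL) or combinations. Phosphatidylserine externalization by annexin V flow cytometry. Expected combination effects from Bliss independence; means ± SEM, n = 4.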
(Flow cytometry measures light scatter and fluorescence of single cells or particles in a stream.)

Assay [15] concerns the target T1, Peroxisome proliferator-activated receptor delta (Homo sapiens, UniProt Q03181).
T1 sequence (Q03181 whole entry): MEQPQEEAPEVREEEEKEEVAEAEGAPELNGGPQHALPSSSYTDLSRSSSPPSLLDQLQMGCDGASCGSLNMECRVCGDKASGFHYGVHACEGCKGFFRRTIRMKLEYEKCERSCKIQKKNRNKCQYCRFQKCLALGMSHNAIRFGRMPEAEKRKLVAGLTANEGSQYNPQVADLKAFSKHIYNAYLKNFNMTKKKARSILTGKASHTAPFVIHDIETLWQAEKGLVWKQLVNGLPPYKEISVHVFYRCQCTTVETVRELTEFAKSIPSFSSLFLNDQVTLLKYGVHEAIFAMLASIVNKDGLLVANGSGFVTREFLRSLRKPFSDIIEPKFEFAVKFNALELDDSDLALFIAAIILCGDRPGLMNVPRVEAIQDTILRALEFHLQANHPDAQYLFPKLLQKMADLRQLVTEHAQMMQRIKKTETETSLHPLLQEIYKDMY
Briefly: Competitive binding affinity to PPARbeta/delta (unknown origin) by TR-FRET assay. For orientation: Time-resolved FRET reads energy transfer from a long-lived donor to a nearby acceptor.

Assay [16] is described as follows: Antiproliferative activity against human PC3 cells assessed as cellular DNA content after 72 hrs by CyQUANT NF fluorescence assay. Type of assay: functional, cell-based. The settings on record: PC-3, 72 h. The gist of the method:
as §2

Consider one compound from ChEMBL document CHEMBL3779787, “Amorfrutin C Induces Apoptosis and Inhibits Proliferation in Colon Cancer Cells through Targeting Mitochondria” (J Nat Prod, 2016).

Active and inactive are the calls of the source. No cut-off for these calls is given here.

Usually IC50 stands for the point on the concentration scale where inhibition reaches its midpoint. As a reminder, the Ki is a dissociation constant, usually derived from enzyme kinetics or from competition with a known ligand. Higher therefore signals a looser hold on the target. Consider `COc1c(CC=C(C)C)c(O)c(C(=O)O)c(CCc2ccccc2)c1CC=C(C)C`, for which the outcome in [1], in [6] and in assay [13] was inactive. Further, the result in assay [2], in [4], in assay [7], in [8], in [9] and in [14] was Active. Moreover, the Activity is 1.5 ×10⁻⁹ /min in [3] and 2% in assay [5]. In addition, the IC50 in [10] was found to be 0.6 µM; in assay [16], 16 µM. Moreover, the “fold change (FC)” value in [11] is 6. For the same compound, the Efficacy in [12] was determined as 95%. The Ki in assay [15] was 5.2 µM.
